Assay results reported in ChEMBL document CHEMBL4118046, “Chemistry of Renieramycins. 17. A New Generation of Renieramycins: Hydroquinone 5-O-Monoester Analogues of Renieramycin M as Potential Cytotoxic Agents against Non-Small-Cell Lung Cancer Cells” (J Nat Prod, 2017).

What was measured:
NCI-H292 = test: Cytotoxicity against human NCI-H292 cells after 72 hrs by MTT assay; format: functional, cell-based; details: NCI-H292, 72 h
Summary of the method: (§1)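 Metastatic human NSCLC lines H292 and H460, obtained from ATCC, were tested for viability by MTT assay following a previously published protocol. Cisplatin and doxorubicin served as positive controls. IC50 values are reported.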

NCI-H460 = test: Cytotoxicity against human NCI-H460 cells after 72 hrs by MTT assay; format: functional, cell-based; details: NCI-H460, 72 h; summary of the method: as §1

## COC1=C(C)C(=O)C2=C(C1=O)[C@@H]1[C@@H]3CC4=C(C(=O)C(OC)=C(C)C4=O)[C@H](CO)N3[C@@H](C#N)[C@@H](C2)N1C
NCI-H292
  IC50: 217 nM
NCI-H460
  IC50: 164 nM

## C/C=C(/C)C(=O)OC[C@H]1c2c(O)c(OC)c(C)c(OC(=O)/C=C/c3ccc(F)cc3)c2C[C@H]2[C@H]3C4=C(C[C@H]([C@H](C#N)N12)N3C)C(=O)C(C)=C(OC)C4=O
NCI-H292
  IC50: 63 nM
NCI-H460
  IC50: 17 nM

## C/C=C(/C)C(=O)OC[C@H]1c2c(O)c(OC)c(C)c(OC=O)c2C[C@H]2[C@H]3C4=C(C[C@H]([C@H](C#N)N12)N3C)C(=O)C(C)=C(OC)C4=O
NCI-H292
  IC50: 12 nM
NCI-H460
  IC50: 9.7 nM

## C/C=C(/C)C(=O)OC[C@H]1c2c(O)c(OC)c(C)c(OC(=O)/C=C/c3cccnc3)c2C[C@H]2[C@H]3C4=C(C[C@H]([C@H](C#N)N12)N3C)C(=O)C(C)=C(OC)C4=O
NCI-H292
  IC50: 57 nM
NCI-H460
  IC50: 52 nM

## C/C=C(/C)C(=O)OC[C@H]1c2c(O)c(OC)c(C)c(O)c2C[C@H]2[C@H]3c4c(O)c(OC)c(C)c(O)c4C[C@H]([C@H](C#N)N12)N3C
NCI-H292
  IC50: 1.7 nM
NCI-H460
  IC50: 1.1 nM

## C/C=C(/C)C(=O)OC[C@H]1c2c(O)c(OC)c(C)c(OC(=O)CCC)c2C[C@H]2[C@H]3C4=C(C[C@H]([C@H](C#N)N12)N3C)C(=O)C(C)=C(OC)C4=O
NCI-H292
  IC50: 6.7 nM
NCI-H460
  IC50: 5.6 nM

## C/C=C(/C)C(=O)OC[C@H]1c2c(O)c(OC)c(C)c(OC(=O)c3ccc(Br)cc3)c2C[C@H]2[C@H]3C4=C(C[C@H]([C@H](C#N)N12)N3C)C(=O)C(C)=C(OC)C4=O
NCI-H292
  IC50: 21 nM
NCI-H460
  IC50: 14 nM

## C/C=C(/C)C(=O)OC[C@H]1c2c(O)c(OC)c(C)c(OC(=O)c3ccc4ncccc4c3)c2C[C@H]2[C@H]3C4=C(C[C@H]([C@H](C#N)N12)N3C)C(=O)C(C)=C(OC)C4=O
NCI-H292
  IC50: 54 nM
NCI-H460
  IC50: 45 nM

## C/C=C(/C)C(=O)OC[C@H]1c2c(O)c(OC)c(C)c(OC(=O)CNC(=O)OC(C)(C)C)c2C[C@H]2[C@H]3C4=C(C[C@H]([C@H](C#N)N12)N3C)C(=O)C(C)=C(OC)C4=O
NCI-H292
  IC50: 10 nM
NCI-H460
  IC50: 6 nM

## C/C=C(/C)C(=O)OC[C@H]1c2c(O)c(OC)c(C)c(OC(=O)/C=C/c3ccccc3)c2C[C@H]2[C@H]3C4=C(C[C@H]([C@H](C#N)N12)N3C)C(=O)C(C)=C(OC)C4=O
NCI-H292
  IC50: 12 nM
NCI-H460
  IC50: 11 nM

## C/C=C(/C)C(=O)OC[C@H]1c2c(O)c(OC)c(C)c(OC(=O)c3cccnc3)c2C[C@H]2[C@H]3C4=C(C[C@H]([C@H](C#N)N12)N3C)C(=O)C(C)=C(OC)C4=O
NCI-H292
  IC50: 59 nM
NCI-H460
  IC50: 20 nM

## C/C=C(/C)C(=O)OC[C@H]1c2c(c(O)c(C)c3c2OCO3)C[C@H]2[C@H]3C4=C(C[C@H]([C@H](C#N)N12)N3C)C(=O)C(C)=C(OC)C4=O
NCI-H292
  IC50: 61 nM
NCI-H460
  IC50: 36 nM

## C/C=C(/C)C(=O)OC[C@H]1c2c(c(OC(C)=O)c(C)c(OC)c2OC(C)=O)C[C@H]2[C@H]3C4=C(C[C@H]([C@H](C#N)N12)N3C)C(=O)C(C)=C(OC)C4=O
NCI-H292
  IC50: 28 nM
NCI-H460
  IC50: 25 nM

## C/C=C(/C)C(=O)OC[C@H]1c2c(O)c(OC)c(C)c(OC(=O)[C@H](C)NC(=O)OC(C)(C)C)c2C[C@H]2[C@H]3C4=C(C[C@H]([C@H](C#N)N12)N3C)C(=O)C(C)=C(OC)C4=O
NCI-H292
  IC50: 24 nM
NCI-H460
  IC50: 16 nM

## C/C=C(/C)C(=O)OC[C@H]1c2c(O)c(OC)c(C)c(OC(=O)CCCC)c2C[C@H]2[C@H]3C4=C(C[C@H]([C@H](C#N)N12)N3C)C(=O)C(C)=C(OC)C4=O
NCI-H292
  IC50: 36 nM
NCI-H460
  IC50: 26 nM

## C/C=C(/C)C(=O)OC[C@H]1c2c(O)c(OC)c(C)c(OC(=O)c3cnc4ccccc4c3)c2C[C@H]2[C@H]3C4=C(C[C@H]([C@H](C#N)N12)N3C)C(=O)C(C)=C(OC)C4=O
NCI-H292
  IC50: 111 nM
NCI-H460
  IC50: 22 nM

## C/C=C(/C)C(=O)OC[C@H]1c2c(O)c(OC)c(C)c(OC(=O)OC)c2C[C@H]2[C@H]3C4=C(C[C@H]([C@H](C#N)N12)N3C)C(=O)C(C)=C(OC)C4=O
NCI-H292
  IC50: 11 nM
NCI-H460
  IC50: 14 nM

## C/C=C(/C)C(=O)OC[C@H]1c2c(O)c(OC)c(C)c(OC(=O)c3ccc(-c4ccccc4)cc3)c2C[C@H]2[C@H]3C4=C(C[C@H]([C@H](C#N)N12)N3C)C(=O)C(C)=C(OC)C4=O
NCI-H292
  IC50: 71 nM
NCI-H460
  IC50: 54 nM

## COc1cc2c(cc1O)CCN[C@]21CS[C@@H]2c3c(OC(C)=O)c(C)c4c(c3[C@H](COC1=O)N1[C@@H]2[C@H]2c3c(cc(C)c(OC)c3O)C[C@H]([C@@H]1C#N)N2C)OCO4
NCI-H292
  IC50: 1.6 nM
NCI-H460
  IC50: 1.2 nM

## C/C=C(/C)C(=O)OC[C@H]1c2c(O)c(OC)c(C)c(OC(=O)c3ccncc3)c2C[C@H]2[C@H]3C4=C(C[C@H]([C@H](C#N)N12)N3C)C(=O)C(C)=C(OC)C4=O
NCI-H292
  IC50: 20 nM
NCI-H460
  IC50: 11 nM

## C/C=C(/C)C(=O)OC[C@H]1c2c(O)c(OC)c(C)c(OC(=O)CC)c2C[C@H]2[C@H]3C4=C(C[C@H]([C@H](C#N)N12)N3C)C(=O)C(C)=C(OC)C4=O
NCI-H292
  IC50: 2.3 nM
NCI-H460
  IC50: 5.1 nM

## C/C=C(/C)C(=O)OC[C@H]1c2c(O)c(OC)c(C)c(OC(C)=O)c2C[C@H]2[C@H]3C4=C(C[C@H]([C@H](C#N)N12)N3C)C(=O)C(C)=C(OC)C4=O
NCI-H292
  IC50: 3 nM
NCI-H460
  IC50: 3.6 nM

## C/C=C(/C)C(=O)OC[C@H]1c2c(O)c(OC)c(C)c(OC(=O)CCCCC)c2C[C@H]2[C@H]3C4=C(C[C@H]([C@H](C#N)N12)N3C)C(=O)C(C)=C(OC)C4=O
NCI-H292
  IC50: 16 nM
NCI-H460
  IC50: 15 nM

## C/C=C(/C)C(=O)OC[C@H]1c2c(O)c(OC)c(C)c(OC(=O)c3ccccn3)c2C[C@H]2[C@H]3C4=C(C[C@H]([C@H](C#N)N12)N3C)C(=O)C(C)=C(OC)C4=O
NCI-H292
  IC50: 103 nM
NCI-H460
  IC50: 26 nM

## COc1cccc2c1C(=O)c1c(O)c3c(c(O)c1C2=O)C[C@@](O)(C(=O)CO)C[C@@H]3O[C@H]1C[C@H](N)[C@H](O)[C@H](C)O1 [DOXORUBICIN]
NCI-H292
  IC50: 351 nM
NCI-H460
  IC50: 34 nM

## C/C=C(/C)C(=O)OC[C@H]1C2=C(C[C@H]3[C@H]4C5=C(C[C@@H]([C@H](C#N)N13)N4C)C(=O)C(C)=C(OC)C5=O)C(=O)C(C)=C(OC)C2=O [RENIERAMYCIN M]
NCI-H292
  IC50: 24 nM
NCI-H460
  IC50: 6.5 nM
